# How the values were obtained:
# Assay type in all cases: functional
# [1] = system: SNB-19; test: Growth inhibition of human SNB19 cells at 10 uM after 48 hrs by coulter counting; conditions: SNB-19, 48 h, read-out: GI
# Method in brief: (§1)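 Single-dose primary screen across the full NCI 60-cell-line panel. Stocks were made in DMSO and diluted in PBS to a final DMSO below 1%. Cultures at 6 × 10⁴ cells/ml were run in duplicate wells alongside PBS/DMSO vehicle controls at 37 °C in humidified 5% CO₂. Data were expressed as percent growth of treated cells.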
# [2] = system: ACHN; test: Growth inhibition of human ACHN cells at 10 uM after 48 hrs by coulter counting; conditions: read-out: GI; method in brief: as §1
# [3] = system: NCI-H226; test: Growth inhibition of human NCI-H226 cells at 10 uM after 48 hrs by coulter counting; conditions: NCI-H226, 48 h, read-out: GI; method in brief: as §1
# [4] = system: SN12C; test: Growth inhibition of human SN12C cells at 10 uM after 48 hrs by coulter counting; conditions: read-out: GI; method in brief: as §1
# [5] = Growth inhibition of human NCI-322M cells at 10 uM after 48 hrs by coulter counting; conditions: read-out: GI; method in brief: as §1
# [6] = system: LOX IMVI; test: Growth inhibition of human LOXIMVI cells at 10 uM after 48 hrs by coulter counting; conditions: read-out: GI; method in brief: as §1
# [7] = system: HCT-116; test: Growth inhibition of human HCT116 cells at 10 uM after 48 hrs by coulter counting; conditions: HCT-116, 48 h, read-out: GI; method in brief: as §1
# [8] = system: UACC-257; test: Growth inhibition of human UACC257 cells at 10 uM after 48 hrs by coulter counting; conditions: UACC-257, 48 h, read-out: GI
# Method in brief: (§2)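 Single-dose screen in the NCI 60 human tumor cell line panel (nine subpanels). Compounds dissolved in DMSO and diluted in phosphate buffered saline, keeping final DMSO below 1%. Added in duplicate wells to cells at 6 × 10⁴ cells/ml. Controls held PBS and DMSO at matching dilutions. Incubated at 37 °C, humidified, 5% CO₂. Reported as percent growth of treated cells.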
# [9] = system: SNB-75; test: Growth inhibition of human SNB75 cells at 10 uM after 48 hrs by coulter counting; conditions: SNB-75, 48 h, read-out: GI; method in brief: as §1
# [10] = system: M14; test: Growth inhibition of human M14 cells at 10 uM after 48 hrs by coulter counting; conditions: M14, 48 h, read-out: GI; method in brief: as §1
# [11] = system: RPMI-8226; test: Growth inhibition of human RPMI8226 cells at 10 uM after 48 hrs by coulter counting; conditions: RPMI-8226, 48 h, read-out: GI; method in brief: as §1
# [12] = system: SK-MEL-5; test: Growth inhibition of human SK-MEL-5 cells at 10 uM after 48 hrs by coulter counting; conditions: SK-MEL-5, 48 h, read-out: GI; method in brief: as §1
# [13] = system: CAKI-1; test: Growth inhibition of human Caki1 cells at 10 uM after 48 hrs by coulter counting; conditions: CAKI-1, 48 h, read-out: GI; method in brief: as §1
# [14] = system: MOLT-4; test: Growth inhibition of human MOLT4 cells at 10 uM after 48 hrs by coulter counting; conditions: MOLT-4, 48 h, read-out: GI; method in brief: as §1
# [15] = system: A498; test: Growth inhibition of human A498 cells at 10 uM after 48 hrs by coulter counting; conditions: A498, 48 h, read-out: GI; method in brief: as §1
# [16] = system: HOP-62; test: Growth inhibition of human HOP62 cells at 10 uM after 48 hrs by coulter counting; conditions: HOP-62, 48 h, read-out: GI; method in brief: as §1
# [17] = system: EKVX; test: Growth inhibition of human EKVX cells at 10 uM after 48 hrs by coulter counting; conditions: read-out: GI; method in brief: as §1
# [18] = system: UACC-62; test: Growth inhibition of human UACC62 cells at 10 uM after 48 hrs by coulter counting; conditions: UACC-62, 48 h, read-out: GI; method in brief: as §2
# [19] = system: U-251; test: Growth inhibition of human U251 cells at 10 uM after 48 hrs by coulter counting; conditions: U-251, 48 h, read-out: GI; method in brief: as §2
# [20] = system: DU-145; test: Growth inhibition of human DU145 cells at 10 uM after 48 hrs by coulter counting; conditions: DU-145, 48 h, read-out: GI; method in brief: as §1
# [21] = system: BT-549; test: Growth inhibition of human BT549 cells at 10 uM after 48 hrs by coulter counting; conditions: BT-549, 48 h, read-out: GI; method in brief: as §1
# [22] = system: SK-MEL-2; test: Growth inhibition of human SK-MEL-2 cells at 10 uM after 48 hrs by coulter counting; conditions: SK-MEL-2, 48 h, read-out: GI; method in brief: as §1
# [23] = system: OVCAR-8; test: Growth inhibition of human OVCAR8 cells at 10 uM after 48 hrs by coulter counting; conditions: OVCAR-8, 48 h, read-out: GI; method in brief: as §1
# [24] = system: HCT-15; test: Growth inhibition of human HCT15 cells at 10 uM after 48 hrs by coulter counting; conditions: HCT-15, 48 h, read-out: GI; method in brief: as §1
# [25] = system: MDA-MB-435; test: Growth inhibition of human MDA-MB-435 cells at 10 uM after 48 hrs by coulter counting; conditions: MDA-MB-435, 48 h, read-out: GI; method in brief: as §1
# [26] = system: SK-MEL-28; test: Growth inhibition of human SK-MEL-28 cells at 10 uM after 48 hrs by coulter counting; conditions: SK-MEL-28, 48 h, read-out: GI; method in brief: as §1
# [27] = system: T47D; test: Growth inhibition of human T47D cells at 10 uM after 48 hrs by coulter counting; conditions: read-out: GI; method in brief: as §2
# [28] = system: TK-10; test: Growth inhibition of human TK10 cells at 10 uM after 48 hrs by coulter counting; conditions: TK-10, 48 h, read-out: GI; method in brief: as §2
# [29] = system: NCI-H23; test: Growth inhibition of human NCI-H23 cells at 10 uM after 48 hrs by coulter counting; conditions: NCI-H23, 48 h, read-out: GI; method in brief: as §1
# [30] = system: NCI-H522; test: Growth inhibition of human NCI-H522 cells at 10 uM after 48 hrs by coulter counting; conditions: NCI-H522, 48 h, read-out: GI; method in brief: as §1
# [31] = system: KM12; test: Growth inhibition of human KM12 cells at 10 uM after 48 hrs by coulter counting; conditions: KM12, 48 h, read-out: GI; method in brief: as §1
# [32] = system: NCI-H460; test: Growth inhibition of human NCI-H460 cells at 10 uM after 48 hrs by coulter counting; conditions: NCI-H460, 48 h, read-out: GI; method in brief: as §1
# [33] = system: MCF7; test: Growth inhibition of human MCF7 cells at 10 uM after 48 hrs by coulter counting; conditions: MCF7, 48 h, read-out: GI; method in brief: as §1
# [34] = system: SF-268; test: Growth inhibition of human SF268 cells at 10 uM after 48 hrs by coulter counting; conditions: SF-268, 48 h, read-out: GI; method in brief: as §1
# [35] = system: HT-29; test: Growth inhibition of human HT-29 cells at 10 uM after 48 hrs by coulter counting; conditions: HT-29, 48 h, read-out: GI; method in brief: as §1
# [36] = system: NCI/ADR-RES; test: Growth inhibition of human NCI/ADR-RES cells at 10 uM after 48 hrs by coulter counting; conditions: read-out: GI; method in brief: as §1
# [37] = system: SF-295; test: Growth inhibition of human SF295 cells at 10 uM after 48 hrs by coulter counting; conditions: SF-295, 48 h, read-out: GI; method in brief: as §1
# [38] = system: UO-31; test: Growth inhibition of human UO31 cells at 10 uM after 48 hrs by coulter counting; conditions: UO-31, 48 h, read-out: GI; method in brief: as §2
# [39] = system: HL-60(TB); test: Growth inhibition of human HL-60(TB) cells at 10 uM after 48 hrs by coulter counting; conditions: HL-60, 48 h, read-out: GI
# Method in brief: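 Test compound was dissolved in DMSO and diluted in phosphate-buffered saline to a final DMSO level below 1%. Dilutions were plated in duplicate with cell culture at 6 × 10⁴ cells/ml. Vehicle controls held PBS and DMSO at matching dilutions. Incubation was at 37 °C, humidified, under 5% CO₂. Data were reported as percent growth of treated cells.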
# [40] = system: K562; test: Growth inhibition of human K562 cells at 10 uM after 48 hrs by coulter counting; conditions: K562, 48 h, read-out: GI; method in brief: as §1
# [41] = system: CCRF-CEM; test: Growth inhibition of human CCRF-CEM cells at 10 uM after 48 hrs by coulter counting; conditions: read-out: GI; method in brief: as §1
# [42] = system: 786-0; test: Growth inhibition of human 786-0 cells at 10 uM after 48 hrs by coulter counting; conditions: 786-0, 48 h, read-out: GI; method in brief: as §1
# [43] = system: A549; test: Growth inhibition of human A549 cells at 10 uM after 48 hrs by coulter counting; conditions: A549, 48 h, read-out: GI; method in brief: as §1
structure (smiles),measurement,setting,value
CCN1CC2=C(N=C3SC=C(C)N3C2c2ccc(OC)cc2)/C(=C/c2ccc(OC)cc2)C1 (stereo not drawn),inhibition of growth at 10 µM,[1],> 10%
same,inhibition of growth at 10 µM,[2],> 10%
same,inhibition of growth at 10 µM,[3],> 10%
same,inhibition of growth at 10 µM,[4],> 10%
same,inhibition of growth at 10 µM,[5],> 10%
same,inhibition of growth at 10 µM,[6],> 10%
same,inhibition of growth at 10 µM,[7],> 10%
same,inhibition of growth at 10 µM,[8],> 10%
same,inhibition of growth at 10 µM,[9],12.5%
same,inhibition of growth at 10 µM,[10],> 10%
same,inhibition of growth at 10 µM,[11],> 10%
same,inhibition of growth at 10 µM,[12],> 10%
same,inhibition of growth at 10 µM,[13],> 10%
same,inhibition of growth at 10 µM,[14],> 10%
same,inhibition of growth at 10 µM,[15],> 10%
same,inhibition of growth at 10 µM,[16],> 10%
same,inhibition of growth at 10 µM,[17],> 10%
same,inhibition of growth at 10 µM,[18],> 10%
same,inhibition of growth at 10 µM,[19],> 10%
same,inhibition of growth at 10 µM,[20],> 10%
same,inhibition of growth at 10 µM,[21],> 10%
same,inhibition of growth at 10 µM,[22],> 10%
same,inhibition of growth at 10 µM,[23],> 10%
same,inhibition of growth at 10 µM,[24],> 10%
same,inhibition of growth at 10 µM,[25],> 10%
same,inhibition of growth at 10 µM,[26],> 10%
same,inhibition of growth at 10 µM,[27],> 10%
same,inhibition of growth at 10 µM,[28],> 10%
same,inhibition of growth at 10 µM,[29],> 10%
same,inhibition of growth at 10 µM,[30],> 10%
same,inhibition of growth at 10 µM,[31],> 10%
same,inhibition of growth at 10 µM,[32],> 10%
same,inhibition of growth at 10 µM,[33],> 10%
same,inhibition of growth at 10 µM,[34],> 10%
same,inhibition of growth at 10 µM,[35],> 10%
same,inhibition of growth at 10 µM,[36],> 10%
same,inhibition of growth at 10 µM,[37],> 10%
same,inhibition of growth at 10 µM,[38],35.5%
same,inhibition of growth at 10 µM,[39],> 10%
same,inhibition of growth at 10 µM,[40],> 10%
same,inhibition of growth at 10 µM,[41],> 10%
same,inhibition of growth at 10 µM,[42],> 10%
same,inhibition of growth at 10 µM,[43],> 10%

# Source: ChEMBL document CHEMBL1926614, “Substituted thiazoles V. synthesis and antitumor activity of novel thiazolo[2,3-b]quinazoline and pyrido[4,3-d]thiazolo[3,2-a]pyrimidine analogues” (2012)
